Assays:
MS2 coat protein [1] = test: apparent Kd, MS2 coat protein; higher = weaker binding; RNA-MaP array
Outline: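 Designed RNAs were produced on an Illumina sequencing chip by transcription of sequenced DNA templates. Binding to fluorescently labeled MS2 coat protein (1.5 nM to 3 μM) was measured at room temperature with or without input ligand. The apparent Kd is the median of per-cluster binding-curve fits. Designs were excluded when measured on fewer than 10 clusters.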

MS2 coat protein [2] = test: apparent Kd, MS2 coat protein; higher = weaker binding; RNA-MaP array; FMN 200 µM where present
Outline: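 In 100 mM Tris-HCl pH 7.5, 80 mM KCl, 4 mM MgCl2, BSA, DTT, yeast tRNA and Tween-20, SNAP-549-labelled MS2 coat protein was titrated from 0.7 or 1.5 nM, doubling to 3 µM, over designs transcribed by stalled E. coli RNA polymerase on Illumina sequencing-chip clusters. This was done first without ligand, then with ligand held constant. After green signal was normalised to red-channel RNA signal and control-cluster median Fmax, the apparent Kd was taken as the median of filtered per-cluster binding-curve fits.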

[3] = designed as: OFF switch for flavin mononucleotide, no ligand
[4] = ligand present: flavin mononucleotide, designed as: OFF switch for flavin mononucleotide
[5] = designed as: ON switch for flavin mononucleotide, no ligand
[6] = ligand present: flavin mononucleotide, designed as: ON switch for flavin mononucleotide

## AAACAUGAGGAUCACCCAUGUCGUCCAAUGUAGGCCUAUUGCGAGGAUAUCAUGUCCCAACUACGUGAGAAGGCGCGACUACCA
MS2 coat protein [1]; [3]
  apparent Kd: 15.2 nM
MS2 coat protein [1]; [4]
  apparent Kd: 12.5 nM

## AAAGAUAACAAAGGAUAUGGAAGAAAUUAUAGGCCAGAAGGAUGGAAAUUGACAAUCGUGACAUGAGGAUCACCCAUGUAAGAA
MS2 coat protein [1]; [5]
  apparent Kd: 15.9 nM
MS2 coat protein [1]; [6]
  apparent Kd: 13.2 nM

## AACAUGAGGAUCACCCAUGUUCUGCAAUAAAGUGUAUCAUAUAAGGAUAUCAGACUAAUACGAACUGAGAAGGUAUUCCUACAC
MS2 coat protein [1]; [5]
  apparent Kd: 5.3 nM
MS2 coat protein [1]; [6]
  apparent Kd: 4.39 nM

## AAGAGACAUGAGGAUCACCCAUGUGUUGAUACCAGAAACACAAAGUUCCCUUGGCAGCAAAUCUGAGCGAAACGAUCUAGAGCGC
MS2 coat protein [1]; designed as: ON switch for theophylline, no ligand
  apparent Kd: 48.4 nM
MS2 coat protein [1]; ligand present: theophylline, designed as: ON switch for theophylline
  apparent Kd: 74.5 nM

## AAGAGCAGAGGAUAUACAUAGGCAUCAGUUGAAGCAGCUGAACAUGAGGAUCACCCAUGUAGAAGGCUGACAAA
MS2 coat protein [1]; [3]
  apparent Kd: 5.43 nM
MS2 coat protein [1]; [4]
  apparent Kd: 7.29 nM

## AAGGGCGCAGUAGGAUAUCAAUGUUUGACGGCGUGAGAAGGACUGCCCUAUUUUCAGACAUGAGGAUCACCCAUGUGCGUAAGA
MS2 coat protein [1]; [5]
  apparent Kd: 9.4 nM
MS2 coat protein [1]; [6]
  apparent Kd: 6.41 nM

## AAUACAUGAGGAUCACCCAUGUUGACAUCAUGAGCCAACCUUAGAAGGACUUUAAUGACGCUCGAGUAGGAUAUAAGGCAAGUU
MS2 coat protein [1]; [5]
  apparent Kd: 13.7 nM
MS2 coat protein [1]; [6]
  apparent Kd: 12 nM

## AAUUCAAGGGUUAGGAUAUUCAAUAUAAAAUACUAGAAGAAGGAACAUGAGGAUCACCCAUGUUAUAGUGAUCU
MS2 coat protein [1]; [3]
  apparent Kd: 27.1 nM
MS2 coat protein [1]; [4]
  apparent Kd: 32.1 nM

## ACAAAAUAGCUAGGAUAUCGUACGAAUUGACAUUUUUAGCAAACAUGAGGAUCACCCAUGUCCUACGAGAAGGAGCUUAUGAAG
MS2 coat protein [1]; [3]
  apparent Kd: 14.3 nM
MS2 coat protein [1]; [4]
  apparent Kd: 7.55 nM

## ACACAUGAGGAUCACCCAUGUCGACGUUAGGCUCGUCGCGGCAGAAGGUGUGGCAUGGACACCCACAAGGAUAUGCAUGGGACU
MS2 coat protein [1]; [5]
  apparent Kd: 174 nM
MS2 coat protein [1]; [6]
  apparent Kd: 119 nM

## ACCAGGUCAGGAUAUAGUUGGCAUUUGGCUGUGCCUCACUACUAGAAGGGACAUGAGGAUCACCCAUGUUGGGC
MS2 coat protein [1]; [3]
  apparent Kd: 28.6 nM
MS2 coat protein [1]; [4]
  apparent Kd: 50.5 nM

## ACGAAGUGAGGAUAUACAUGAGGAUCACCCAUGUGCCCAGGGUGUGAUUGUAAAGAACGUAGAAGGCACAAUAG
MS2 coat protein [1]; [3]
  apparent Kd: 594 nM
MS2 coat protein [1]; [4]
  apparent Kd: 132 nM

## ACUAAUCAGCAACAUGAGGAUCACCCAUGUGGGCCGUCCGGCAGAAGGCCUACGCACUUAGACUAGGAGGAUAUGCAAGCAACU
MS2 coat protein [1]; [3]
  apparent Kd: 15.7 nM
MS2 coat protein [1]; [4]
  apparent Kd: 18.4 nM

## ACUCGACAUGAGGAUCACCCAUGUCAGGAUAUCUGAGUGUGGCCUCCUACUAAACUAUAGAGAAGGGACAAUGG
MS2 coat protein [1]; [3]
  apparent Kd: 10.3 nM
MS2 coat protein [1]; [4]
  apparent Kd: 11 nM

## ACUCGGGGUUGAGGAUAUUCGACUCGAUCUCCACAUGAGGAUCACCCAUGUCAGGACUGACCGGUGAAGAAGGCAACCGUACAU
MS2 coat protein [1]; [5]
  apparent Kd: 16.2 nM
MS2 coat protein [1]; [6]
  apparent Kd: 5.67 nM

## ACUGUCUUUGAUGAUAUGUAUGGGUCAUUGCGAGGACCGGUACGGCCGCCACUCGGUCCGCCACAUGAGGAUCACCCAUGUCUAU
MS2 coat protein [1]; designed as: OFF switch for tryptophan, no ligand
  apparent Kd: 94.5 nM
MS2 coat protein [1]; ligand present: tryptophan, designed as: OFF switch for tryptophan
  apparent Kd: 195 nM

## AGAAAACAUGAGGAUCACCCAUGUAAGGAUAUACAAACUCCAGAAAUAAAAGGAUUAAGAAGAAGGUACAUAAA
MS2 coat protein [1]; [3]
  apparent Kd: 10.9 nM
MS2 coat protein [1]; [4]
  apparent Kd: 9.2 nM

## AGACAUGAGGAUCACCCAUGUCUCGGGAUGCGUAGCUUGCACAGAAGGCAUGACCGCAACGGUGAUGAGGAUAUGUCGUACCAA
MS2 coat protein [1]; [5]
  apparent Kd: 25.9 nM
MS2 coat protein [1]; [6]
  apparent Kd: 8.87 nM

## UUUGGGUGGCUGGAGGAUAUCCUGGUUGUUACAUGAGGAUCACCCAUGUGCCGCGCGGUGCGCUGGGAGAAGGCUGGCGGCCGUU
MS2 coat protein [2]; [5]
  apparent Kd: 130 nM
MS2 coat protein [2]; [6]
  apparent Kd: 27.6 nM

## UUUGGGUGGCUGGAGGAUAUCCUGGUUGUUACAUGAGGAUCACCCAUGUGCCGCGCGGUUCGCGAGGAGAAGGCUGGCGGCCGUU
MS2 coat protein [2]; [5]
  apparent Kd: 147 nM
MS2 coat protein [2]; [6]
  apparent Kd: 33.6 nM

## UUUGGGUGGCUGGAGGAUAUUCUAGUGGUUACAUGAGGAUCACCCAUGUGUCGCGCGGUACGCGAGGAGAAGGCUGGCGGCCGUU
MS2 coat protein [2]; [5]
  apparent Kd: 135 nM
MS2 coat protein [2]; [6]
  apparent Kd: 35.1 nM

## UUUGGGUGGCUGGAGGAUAUUCUUGUGGUUACAUGAGGAUCACCCAUGUGUCGCGCGGUGCGCGAGGAGAAGGCUGGCGGCCGUU
MS2 coat protein [2]; [5]
  apparent Kd: 411 nM
MS2 coat protein [2]; [6]
  apparent Kd: 128 nM

## UUUGUGUAAGGAUAUCACUACCGGGUCCGGACGCCCGCAGAUGAGAAGGUACAUGAGGAUCACCCAUGUCCCUA
MS2 coat protein [2]; [3]
  apparent Kd: 19.7 nM
MS2 coat protein [2]; [4]
  apparent Kd: 26.4 nM

## UUUGUUGUUGUGAGGAUAUCGUUGUUAUUUUGAAACGAGAAGGCACAUGAGGAUCACCCAUGUUUGUUGAUGGU
MS2 coat protein [2]; [3]
  apparent Kd: 43.9 nM
MS2 coat protein [2]; [4]
  apparent Kd: 122 nM

## UUUGUUUAGGUAGGAUAUACUUUUAAUUUCUCUUUCCUUACAUGAGGAUCACCCAUGUUUACAUUGUAGAAGGACCACUUUGUU
MS2 coat protein [2]; [3]
  apparent Kd: 21.8 nM
MS2 coat protein [2]; [4]
  apparent Kd: 19.8 nM

## UUUGUUUUGCAAGGAUAUGUUUAAUUUUAGUUUCCUUACACAUGAGGAUCACCCAUGUUAUACUUACAGAAGGUGCGUAAUUUU
MS2 coat protein [2]; [3]
  apparent Kd: 126 nM
MS2 coat protein [2]; [4]
  apparent Kd: 94 nM

## UUUUAACUACAAUUACAUGAGGAUCACCCAUGUUUUGGGAUGCAGGAUAUGUGGUAUAUUAAUUAACAGAAGGGCAAUAAUUAA
MS2 coat protein [2]; [5]
  apparent Kd: 57.6 nM
MS2 coat protein [2]; [6]
  apparent Kd: 46.4 nM

## UUUUAGGGAGGAUAUACAUUUUUUUUAUUAUCCUCAUUAUUACAUGAGGAUCACCCAUGUAGAAGGCCCAUUUU
MS2 coat protein [2]; [3]
  apparent Kd: 60.7 nM
MS2 coat protein [2]; [4]
  apparent Kd: 146 nM

## UUUUAGUCAGGAUAUACAUUUUUUUAUUUAUUUAUAAUAUUACAUGAGGAUCACCCAUGUAGAAGGGACAUUUU
MS2 coat protein [2]; [3]
  apparent Kd: 31.8 nM
MS2 coat protein [2]; [4]
  apparent Kd: 26.5 nM

## UUUUAGUGAGGAUAUGUGGCUUCGAUCGUGAGAUCGAGGCUACAGAAGGCACAUGAGGAUCACCCAUGUUCCUC
MS2 coat protein [2]; [3]
  apparent Kd: 38.3 nM
MS2 coat protein [2]; [4]
  apparent Kd: 597 nM

## UUUUCCGGGCAGAAGGGUCCUCACAUGAGGAUCACCCAUGUAAACGCGGAUAGGAUAUGCCACUGGGCUCGAUAAGAGUGGUUC
MS2 coat protein [2]; [5]
  apparent Kd: 409 nM
MS2 coat protein [2]; [6]
  apparent Kd: 160 nM

## UUUUUACAUGAGGAUCACCCAUGUCAGGAUAUCGUUAUAUUUUAUUAUUUUAUUUUUUCGAGAAGGGACUAUUA
MS2 coat protein [2]; [3]
  apparent Kd: 90.3 nM
MS2 coat protein [2]; [4]
  apparent Kd: 58.6 nM

## UUUUUACGAGGAUAUCGUUUUUUUCACAUGAGGAUCACCCAUGUUGUUUAUGUUGCGUUGCGAGAAGGCGUUUGUU
MS2 coat protein [2]; [3]
  apparent Kd: 27.4 nM
MS2 coat protein [2]; [4]
  apparent Kd: 22.8 nM

## UUUUUACGAGGAUAUCGUUUUUUUCACAUGAGGAUCACCCAUGUUGUUUAUGUUUCGUUGCGAGAAGGCGUUUGUU
MS2 coat protein [2]; [3]
  apparent Kd: 27.3 nM
MS2 coat protein [2]; [4]
  apparent Kd: 21.3 nM

## UUUUUAUUUGCAGGAUAUUGUAUUUUAUUACUUCAAGAAGGGCAUUACAUGAGGAUCACCCAUGUCUUCCUAUGGUUAACUAGU
MS2 coat protein [2]; [3]
  apparent Kd: 12.3 nM
MS2 coat protein [2]; [4]
  apparent Kd: 12 nM

## UUUUUGUCAGGAUAUCGUUAAUUUAAUUGUUUGUAUUAGUUCGAGAAGGGACAUGAGGAUCACCCAUGUAUUUU
MS2 coat protein [2]; [3]
  apparent Kd: 41.1 nM
MS2 coat protein [2]; [4]
  apparent Kd: 103 nM

## UUUUUGUCAGGAUAUCUAAUCUAGAUGUUCGCAUCUAGAUUAGAGAAGGGACAUGAGGAUCACCCAUGUAGUUU
MS2 coat protein [2]; [3]
  apparent Kd: 61.9 nM
MS2 coat protein [2]; [4]
  apparent Kd: 253 nM

## UUUUUGUGAGGAUAUCAGUAGUAAAAAAAUAAAAUUACUACUGAGAAGGCACAUGAGGAUCACCCAUGUUUUUU
MS2 coat protein [2]; [3]
  apparent Kd: 41.7 nM
MS2 coat protein [2]; [4]
  apparent Kd: 96.5 nM

## UUUUUGUGAGGAUAUCAGUAGUAGAACAAUAGUACUACUACUGAGAAGGCACAUGAGGAUCACCCAUGUUCCUU
MS2 coat protein [2]; [3]
  apparent Kd: 16 nM
MS2 coat protein [2]; [4]
  apparent Kd: 34.6 nM

## UUUUUGUUCAAGAAGGAUGUUUUAGUUUAGAUCAUAGGAUAUUGAUAUAUUGUAGACUCAUGUAACAUGAGGAUCACCCAUGUA
MS2 coat protein [2]; [5]
  apparent Kd: 101 nM
MS2 coat protein [2]; [6]
  apparent Kd: 65.4 nM

## UUUUUUGUUGUGAGGAUAUCGUAUUUUUUUUGUUACGAGAAGGCACAUGAGGAUCACCCAUGUUUCUUGAUGUU
MS2 coat protein [2]; [3]
  apparent Kd: 13.6 nM
MS2 coat protein [2]; [4]
  apparent Kd: 28.6 nM

## UUUUUUGUUGUGAGGAUAUCGUUGUGGAUGUGGAUCGAGAAGGCACAUGAGGAUCACCCAUGUUUGUUGUGGUU
MS2 coat protein [2]; [3]
  apparent Kd: 102 nM
MS2 coat protein [2]; [4]
  apparent Kd: 158 nM

Source: the EternaBench riboswitch data
